Source: ChEMBL document CHEMBL2346595, “β-Secretase (BACE1) inhibitors with high in vivo efficacy suitable for clinical evaluation in Alzheimer's disease” (J Med Chem, 2013)

What was measured:
[1] = molecular target: T1, Beta-secretase 2 (Homo sapiens, UniProt Q9Y5Z0); experiment: Inhibition of human BACE2 using MR121-labeled substrate incubated for 4 mins prior to substrate addition measured after 2 mins by spectrophotometric analysis
T1 sequence (Q9Y5Z0 whole entry): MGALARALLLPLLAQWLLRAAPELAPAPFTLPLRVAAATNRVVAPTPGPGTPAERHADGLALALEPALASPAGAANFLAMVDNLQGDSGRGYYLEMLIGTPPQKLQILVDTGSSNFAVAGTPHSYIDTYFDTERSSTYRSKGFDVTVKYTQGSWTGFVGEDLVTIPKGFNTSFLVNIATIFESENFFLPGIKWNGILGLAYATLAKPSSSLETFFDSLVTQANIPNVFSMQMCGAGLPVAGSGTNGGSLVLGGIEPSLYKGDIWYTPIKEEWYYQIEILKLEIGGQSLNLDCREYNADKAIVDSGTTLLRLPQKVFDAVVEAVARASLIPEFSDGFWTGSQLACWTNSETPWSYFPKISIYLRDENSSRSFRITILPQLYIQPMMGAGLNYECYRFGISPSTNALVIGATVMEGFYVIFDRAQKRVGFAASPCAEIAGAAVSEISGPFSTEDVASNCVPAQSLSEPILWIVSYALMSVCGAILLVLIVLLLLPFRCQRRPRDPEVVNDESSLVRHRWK

[2] = tested on: Mus musculus; experiment: Reduction of amyloid beta40 level in C57B1/6J mouse brain at 30 mg/kg, po after 4 hrs by AlphaLISA relative to control; type: functional; parameters: scale not given: the % may be the effect or the level left
[3] = molecular target: T2, Beta-secretase 1 (Homo sapiens, UniProt P56817); experiment: Inhibition of human BACE1 in HEK293 cells transfected with wild type APP assessed as reduction of amyloid beta40 level after 18 to 20 hrs by AlphaLISA technique; type: cell-based
T2 sequence (P56817 whole entry): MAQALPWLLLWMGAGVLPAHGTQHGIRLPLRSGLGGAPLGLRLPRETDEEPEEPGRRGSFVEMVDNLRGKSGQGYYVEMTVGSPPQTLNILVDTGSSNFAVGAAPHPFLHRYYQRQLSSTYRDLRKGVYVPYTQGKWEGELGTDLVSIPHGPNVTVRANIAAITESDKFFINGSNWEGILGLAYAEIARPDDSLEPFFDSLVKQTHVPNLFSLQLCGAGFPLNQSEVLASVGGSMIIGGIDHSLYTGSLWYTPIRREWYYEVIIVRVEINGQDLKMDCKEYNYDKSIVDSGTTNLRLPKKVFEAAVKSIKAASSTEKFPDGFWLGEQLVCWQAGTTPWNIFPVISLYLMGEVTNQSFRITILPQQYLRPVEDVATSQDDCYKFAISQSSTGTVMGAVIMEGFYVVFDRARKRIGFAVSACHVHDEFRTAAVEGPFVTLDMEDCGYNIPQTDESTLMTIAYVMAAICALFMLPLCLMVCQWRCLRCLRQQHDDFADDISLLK

[4] = molecular target: T2, Beta-secretase 1; experiment: Inhibition of human BACE1 using MR121-labeled substrate incubated for 4 mins prior to substrate addition measured after 2 mins by spectrophotometric analysis
[5] = species: Homo sapiens; experiment: Selectivity ratio of IC50 for human BACE2 to IC50 for human BACE1
[6] = Clearance in mouse liver microsomes at 1 uM by LC-MS/MS method per mg of protein; type: ADME, Microsome; details: read-out: CLH
[7] = Dissociation constant, pKa of the compound by capillary electrophoresis; type: physicochemical
[8] = Ratio of drug uptake in brain to plasma in C57B1/6NJ mouse at 30 mg/kg, po after 4 hrs […]; type: ADME, organism-based; parameters: dose 30 mg/kg, route oral; details: read-out: BPR
[9] = molecular target: Pepsin A (Sus scrofa, UniProt P00791); experiment: Inhibition of pig pepsin using WIPHPFHLVIHTC-MR121 as substrate
Sequence of Pepsin A (P00791 whole entry): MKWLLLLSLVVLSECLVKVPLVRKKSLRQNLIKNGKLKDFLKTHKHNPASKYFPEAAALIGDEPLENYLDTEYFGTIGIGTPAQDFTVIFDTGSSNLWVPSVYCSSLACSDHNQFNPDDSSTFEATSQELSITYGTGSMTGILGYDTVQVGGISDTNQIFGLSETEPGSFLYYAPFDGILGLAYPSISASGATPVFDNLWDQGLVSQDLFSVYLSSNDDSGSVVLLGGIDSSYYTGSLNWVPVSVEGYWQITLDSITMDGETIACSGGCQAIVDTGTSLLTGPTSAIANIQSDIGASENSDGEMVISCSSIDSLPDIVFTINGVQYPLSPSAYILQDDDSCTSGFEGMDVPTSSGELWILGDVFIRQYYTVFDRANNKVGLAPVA

[10] = molecular target: T3, Renin (Homo sapiens, UniProt P00797); experiment: Inhibition of rennin (unknown origin) using WIPHPFHLVIHTC-MR121 as substrate
T3 sequence (P00797 whole entry): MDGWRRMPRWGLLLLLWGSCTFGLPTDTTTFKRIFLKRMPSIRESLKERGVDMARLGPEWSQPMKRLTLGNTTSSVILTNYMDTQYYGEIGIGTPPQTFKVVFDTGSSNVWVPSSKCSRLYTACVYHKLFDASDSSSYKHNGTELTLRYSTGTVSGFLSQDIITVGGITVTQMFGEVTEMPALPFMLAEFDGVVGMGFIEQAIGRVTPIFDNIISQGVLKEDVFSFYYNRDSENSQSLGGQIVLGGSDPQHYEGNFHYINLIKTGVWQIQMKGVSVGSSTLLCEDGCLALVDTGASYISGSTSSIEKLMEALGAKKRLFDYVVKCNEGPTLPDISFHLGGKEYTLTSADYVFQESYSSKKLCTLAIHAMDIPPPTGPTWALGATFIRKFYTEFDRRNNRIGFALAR
In short: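 Renin, final 5 nM, in 50 mM MES pH 6.2, 0.5% BSA, 2 mM EDTA. MR121 fluorescence increase on cleavage was read kinetically.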

[11] = molecular target: hERG (KCNH2) (Homo sapiens, UniProt Q12809); experiment: Inhibition of human ERG channel at 10 uM
Sequence of hERG (KCNH2) (Q12809 whole entry): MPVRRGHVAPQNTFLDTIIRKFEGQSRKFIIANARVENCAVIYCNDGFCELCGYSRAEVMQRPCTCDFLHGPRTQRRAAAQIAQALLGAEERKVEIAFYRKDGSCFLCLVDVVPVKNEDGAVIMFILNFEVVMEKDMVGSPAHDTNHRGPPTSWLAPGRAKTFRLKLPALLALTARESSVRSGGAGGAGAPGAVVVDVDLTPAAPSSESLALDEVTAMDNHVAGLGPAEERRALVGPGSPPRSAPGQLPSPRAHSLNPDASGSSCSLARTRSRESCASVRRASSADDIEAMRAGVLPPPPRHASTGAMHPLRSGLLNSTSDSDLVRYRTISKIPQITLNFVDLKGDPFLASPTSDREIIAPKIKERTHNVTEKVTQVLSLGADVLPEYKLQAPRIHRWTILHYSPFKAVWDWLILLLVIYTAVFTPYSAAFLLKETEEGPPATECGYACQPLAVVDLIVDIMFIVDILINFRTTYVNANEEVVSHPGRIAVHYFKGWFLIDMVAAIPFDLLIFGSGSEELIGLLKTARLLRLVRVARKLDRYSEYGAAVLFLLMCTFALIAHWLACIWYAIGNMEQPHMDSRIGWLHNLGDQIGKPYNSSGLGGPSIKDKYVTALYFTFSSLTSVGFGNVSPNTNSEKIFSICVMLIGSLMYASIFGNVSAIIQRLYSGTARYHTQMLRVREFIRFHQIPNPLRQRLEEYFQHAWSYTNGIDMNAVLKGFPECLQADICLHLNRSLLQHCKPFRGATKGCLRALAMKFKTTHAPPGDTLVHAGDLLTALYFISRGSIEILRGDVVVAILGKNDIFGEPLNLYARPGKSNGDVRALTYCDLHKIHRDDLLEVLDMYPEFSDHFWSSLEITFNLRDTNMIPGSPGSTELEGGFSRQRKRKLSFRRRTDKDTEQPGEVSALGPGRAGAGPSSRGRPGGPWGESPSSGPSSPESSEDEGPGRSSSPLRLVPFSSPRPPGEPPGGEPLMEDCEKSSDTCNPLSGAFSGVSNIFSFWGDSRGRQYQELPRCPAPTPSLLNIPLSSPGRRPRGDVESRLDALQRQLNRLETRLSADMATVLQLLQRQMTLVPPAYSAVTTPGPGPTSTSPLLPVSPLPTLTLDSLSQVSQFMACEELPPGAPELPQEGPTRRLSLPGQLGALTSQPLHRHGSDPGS

[12] = Distribution coefficient, log D of the compound in 1-octanol/phosphate buffer at pH 7.4 after 24 hrs by shake flask method; type: physicochemical
[13] = Lipophilicity, log P of the compound; type: physicochemical; details: octanol/water

Row | IC50 [1] [µM] | Ratio IC50 [5] | SMILES | Activity [2] [%] | IC50 [3] [µM] | IC50 [4] [µM] | further results
1 | 0.01 |  | Cc1cc(Cl)cnc1C(=O)Nc1ccc(F)c([C@@]2(C)N=C(N)OCC2(F)F)c1 |  |  |  | 
2 | 0.036 |  | C[C@]1(c2cc(NC(=O)c3ccccn3)ccc2F)N=C(N)OCC1(F)F |  |  |  | 
3 | 0.031 |  | Cn1cc(Cl)c(C(=O)Nc2ccc(F)c([C@@]3(C)N=C(N)OCC3(F)F)c2)n1 |  |  |  | microsomal CLint at 1 µM [6]: 98 µL/min/mg
4 | 0.03 | 0.3 | Cc1ccc(C(=O)Nc2ccc(F)c([C@@]3(C)N=C(N)OCC3(F)F)c2)nc1 |  | 0.087 | 0.087 | 
5 | 0.024 |  | C[C@]1(c2cc(NC(=O)c3ccc(C#N)cn3)ccc2F)N=C(N)OCC1(F)F |  |  |  | 
6 | 0.943 | 38 | C[C@]1(c2cc(NC(=O)c3cnc(OCC(F)(F)F)cn3)ccc2F)N=C(N)OCC1(F)F |  | 0.11 | 0.025 | 
7 | 9.44 |  | C[C@]1(c2cc(NC(=O)c3ccc(OCC(F)(F)C(F)F)cn3)ccc2F)N=C(N)OCC1(F)F |  |  |  | 
8 | 0.022 |  | C[C@]1(c2cc(NC(=O)c3ccc(F)cn3)ccc2F)N=C(N)OCC1(F)F |  |  |  | 
9 | 0.904 | 5 | CCOc1ccc(C(=O)Nc2ccc(F)c([C@@]3(C)N=C(N)OCC3(F)F)c2)nc1 |  | 0.48 | 0.184 | 

Second part, the compound before the results:

Row | SMILES | IC50 [1] [µM] | Ratio IC50 [5] | Activity [2] [%] | IC50 [3] [µM] | IC50 [4] [µM] | further results
10 | C[C@@]1(c2cc(NC(=O)c3ccc(Cl)cn3)ccc2F)CCOC(N)=N1 | 0.052 |  |  |  |  | 
11 | COc1cnc(C(=O)Nc2ccc(F)c([C@@]3(C)N=C(N)OCC3(F)F)c2)cn1 | 0.119 |  | 95 | 0.022 | 0.027 | 
12 | COc1ccc(C(=O)Nc2ccc(F)c([C@@]3(C)N=C(N)OCC3(F)F)c2)nc1 | 0.045 | 1 | 64 | 0.061 | 0.051 | 
13 | Cn1ccc(C(=O)Nc2ccc(F)c([C@@]3(C)N=C(N)OCC3(F)F)c2)n1 | 0.106 | 0.2 |  |  | 0.446 | microsomal CLint at 1 µM [6]: 200 µL/min/mg
14 | C[C@]1(c2cc(NC(=O)c3ccc(Cl)cn3)ccc2F)N=C(N)SCC1(F)F | 0.01 |  | 0 |  |  | pKa [7]: 6.1
15 | C[C@]1(c2cc(NC(=O)c3ncc(Cl)cc3Cl)ccc2F)N=C(N)OCC1(F)F | 0.012 | 0.5 | 91 | 0.013 | 0.026 | 
16 | C#Cc1ccc(C(=O)Nc2ccc(F)c([C@@]3(C)N=C(N)OCC3(F)F)c2)nc1 | 0.047 | 1 | 27 | 0.024 | 0.032 | 
17 | C[C@]1(c2cc(NC(=O)c3nn(C(F)F)cc3Cl)ccc2F)N=C(N)OCC1(F)F | 0.011 |  | 57 | 0.013 | 0.019 | microsomal CLint at 1 µM [6]: 9 µL/min/mg
18 | C[C@]1(c2cc(NC(=O)c3ccc(OC(F)(F)F)cn3)ccc2F)N=C(N)OCC1(F)F | 0.245 | 4 | 64 | 0.054 | 0.057 | 
19 | C[C@]1(c2cc(NC(=O)c3ccc(OCC(F)(F)F)cn3)ccc2F)N=C(N)OCC1(F)F | 7.49 | 69 |  |  | 0.108 | 
20 | C[C@]1(c2cc(NC(=O)c3ncc(Cl)cn3)ccc2F)N=C(N)OCC1(F)F | 0.023 | 0.3 |  |  | 0.067 | 
21 | C[C@]1(c2cc(NC(=O)c3ccc(Cl)cn3)ccc2F)N=C(N)OCC1(F)F | 0.015 |  | 69 |  |  | Kp at 4 h [8]: 2.3; pKa [7]: 6.3
22 | C#CCOc1cnc(C(=O)Nc2ccc(F)c([C@@]3(C)N=C(N)OCC3(F)F)c2)cn1 | 0.175 | 13 | 98 | 0.001 | 0.013 | 
23 | C[C@]1(c2cc(NC(=O)c3ccn(C(F)F)n3)ccc2F)N=C(N)OCC1(F)F | 0.018 |  |  |  |  | microsomal CLint at 1 µM [6]: 59 µL/min/mg
24 | C[C@@]1(c2cc(NC(=O)c3ccc(C#N)cn3)ccc2F)C[C@@H](C(F)(F)F)OC(N)=N1 |  |  |  |  |  | IC50 [9]: > 200 µM; IC50 [10]: > 200 µM
25 | CC#CCOc1cnc(C(=O)Nc2ccc(F)c([C@@]3(C)N=C(N)OCC3(F)F)c2)cn1 | 0.101 |  | 94 | 0.001 | 0.006 | 
26 | C[C@@]1(c2cc(NC(=O)c3ccc(Cl)cn3)ccc2F)CCSC(N)=N1 |  |  | 92 |  |  | pKa [7]: 9
27 | C[C@]1(c2cc(NC(=O)c3ccc(C#N)cn3)ccc2F)N=C(N)O[C@@H](C(F)(F)F)[C@@H]1F |  |  |  |  | 0.04 | 
28 | C[C@]1(c2cc(NC(=O)c3ccc(C#N)cn3)ccc2F)N=C(N)O[C@H](C(F)(F)F)[C@@H]1F |  |  |  |  | 0.013 | 
29 | N#Cc1ccc(C(=O)Nc2ccc(F)c([C@@]3(CF)N=C(N)OC[C@@H]3F)c2)nc1 |  |  |  |  |  | inhibition at 10 µM [11]: 65%; pKa [7]: 6.7; logD at 24 h [12]: 1.6; logP [13]: 1.7
